Rows were chosen to be rich in hits. Some 3.8% of all compounds tested hit in one or more screens of this group.
RGS4 block = RGS4 inhibitors, primary screen, cell-based, HEK293 M3R inducible RGS4, calcium flux. Regulator of G-protein signaling 4 (Homo sapiens), P49798. Fluo-4 calcium flux; stronger effect = higher value; triggered by carbachol at its EC20. B-score at 10 µM. 0.45% of 310,000 active. AID 463165, 2010;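 active = B-score, a plate-corrected calcium signal, over three deviations above library mean, with baseline fluorescence within five deviations of library mean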;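 note: RGS4 expression induced by doxycycline in cells with stable M3 receptor; B-score is computed from the integrated fluorescence ratio over baseline after carbachol; higher B-score means a larger calcium signal and so more RGS4 inhibition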
Target sequence (P49798 whole entry, looked up): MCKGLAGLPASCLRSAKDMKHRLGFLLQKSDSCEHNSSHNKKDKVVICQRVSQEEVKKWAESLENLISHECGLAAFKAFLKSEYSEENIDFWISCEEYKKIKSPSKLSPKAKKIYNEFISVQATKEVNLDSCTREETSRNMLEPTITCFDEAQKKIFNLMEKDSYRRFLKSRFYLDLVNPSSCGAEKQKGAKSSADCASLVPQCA
RGS4 act = RGS4 potentiators or activators, primary screen, cell-based, HEK293 M3R inducible RGS4, calcium flux; carbachol calcium flux Fluo4; stronger effect = lower value; 0.92% of 310,000 active; B-score at 10 µM;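 active = B-score of the integrated calcium signal more than 4 SD below the library mean, with starting fluorescence not abnormally high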;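 note: negative B-score means reduced calcium response which marks RGS4 activation or potentiation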
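Assay system: Inducible-RGS4 HEK293 cells carrying M3 receptor | Schedule: Compound preincubation 20 min at room temperature before agonist | Signal: Kinetic calcium fluorescence imaging with Fluo4-AM dye, 2 µM | Read-out basis: B score from integrated fluorescence ratio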
MrgX1 allo act = positive allosteric modulators of MrgX1, primary screen, HEK293 cells, Fluo-4 calcium flux; FDSS; stronger effect = higher value; B-score at 10 µM; 0.63% of 310,000 active; AID 588675, 2011;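 active = plate-corrected calcium response at least 3 library SD above typical, normal starting fluorescence, not activating the receptor alone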;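 note: compound read alongside a low EC10 to EC30 dose of BAM8-22 agonist; peak minus trough fluorescence over baseline measured at the second addition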
Target sequence (Q96LB2 whole entry, looked up): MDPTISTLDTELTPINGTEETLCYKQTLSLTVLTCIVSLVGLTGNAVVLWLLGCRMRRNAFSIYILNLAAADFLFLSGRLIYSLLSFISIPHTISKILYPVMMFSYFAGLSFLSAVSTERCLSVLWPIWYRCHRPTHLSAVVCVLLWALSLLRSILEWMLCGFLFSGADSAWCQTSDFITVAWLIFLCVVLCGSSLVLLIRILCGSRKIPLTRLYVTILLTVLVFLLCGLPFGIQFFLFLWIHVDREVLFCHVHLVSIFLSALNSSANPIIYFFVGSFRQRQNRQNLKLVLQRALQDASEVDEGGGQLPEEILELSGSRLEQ
Hep lipid drop = inhibitors of hepatocyte lipid droplet formation, primary screen, imaging, high-throughput imaging, BODIPY stain | AML12 mouse hepatocytes, oleate lipid droplets | inhibition, % at 6.5 µM | 0.4% of 240,000 active;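 active = lipid droplet intensity inhibited by at least 50%, with more than 500 cells counted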
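Test system: AML12 mouse liver cells; schedule: overnight exposure; technique: high-content imaging of BODIPY-stained droplets and DAPI nuclei; read-out: % inhibition of corrected integrated BODIPY droplet signal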
MrgX1 agonist = agonists of human MrgX1 receptor, primary screen, HEK293 cells, Fluo-4 calcium flux; Fluo-4 calcium fluorescence, agonist mode; stronger effect = higher value; B-score at 10 µM; 0.44% of 310,000 active; AID 588627, 2011;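 active = calcium response B-score plate-corrected fluorescence ratio at least 3 library SD, with starting fluorescence B-score inside 5 SD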
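Test system: HEK293 cells stably expressing human MrgX1 receptor; amount: 15,000 cells per well; doses: compound delivered in addition one of three; times: overnight plating before 1 h dye loading; detection: Fluo-4 NW calcium-flux fluorescence, kinetic read; read-out basis: B-scored fluorescence response ratio; controls: positive and negative controls per plate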
MrgX1 antagonist = antagonists of human MrgX1 receptor, primary screen, HEK293 cells, Fluo-4 calcium flux; BAM8-22 antagonism; stronger effect = lower value; B-score at 10 µM; 1.3% of 310,000 active; AID 588676, 2011;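 active = calcium-response B-score plate-corrected more than 3 library SD below zero, starting fluorescence within 5 deviations, no agonist response on first addition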;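 note: peak minus trough fluorescence over baseline after final BAM8-22 challenge near maximal dose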
MrgX1 ag reconf = MrgX1 receptor agonists, duplicate retest, confirmation, HEK293 cells, Fluo-4 calcium flux. shares compounds with MrgX1 agonist. Fluo-4 calcium fluorescence, FDSS. activation, % at 10 µM. 78% of 600 active;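 active = calcium signal rise, corrected for plate position, at least 3 library SD high, with starting brightness within 5 such deviations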
HEK293 Ca flux = nonspecific calcium signal in parental HEK293, confirmation, counter-screen for MrgX1 antagonist project, parental HEK293 cells, Fluo-4 calcium flux; shares compounds with MrgX1 antagonist; Fluo-4 calcium fluorescence, FDSS; fluorescence ratio F(max-min)/F0 at 10 µM; 2% of 4,000 active;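 active = duplicate-averaged calcium fluorescence ratio at least three times the standard deviation of buffer wells, a nonspecific response in parental cells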
HEK293 Ca counter = calcium response in parental HEK293 cells, primary screen, counter-screen for MrgX1 allosteric activator project, cell-based, Fluo-4 calcium flux, duplicate. shares compounds with MrgX1 antagonist. Fluo-4 fluorescence ratio; stronger effect = higher value. fluorescence ratio F(max-min)/F0 at 10 µM. 0.4% of 4,000 active;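 active = calcium fluorescence ratio, averaged over duplicates, at least 3 SD of the buffer-well ratio, meaning a nonspecific response in receptor-free cells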;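 note: untransfected parental HEK293 lacking MrgX1 used as counterscreen for MrgX1 allosteric activators; fluorescence change taken during the second addition on a kinetic imager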
HEK293 Ca cntr2 = calcium response in parental HEK293 cells, primary screen, counter-screen for MrgX1 agonist project, cell-based, Fluo-4 calcium flux, duplicate, agonist mode | shares compounds with MrgX1 antagonist | Fluo-4 calcium fluorescence (FDSS); stronger effect = higher value | fluorescence ratio F(max-min)/F0 at 10 µM | 8.7% of 4,000 active;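 active = calcium fluorescence ratio at least three times the spread of buffer wells, meaning a non-specific response in parental cells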
* marks the source's active call; other numbers are inactive results; i = inactive; / = not tested or not shown.

SMILES | RGS4 block | RGS4 act | MrgX1 allo act | Hep lipid drop | MrgX1 agonist | MrgX1 antagonist | MrgX1 ag reconf | HEK293 Ca flux | HEK293 Ca counter | HEK293 Ca cntr2
Cc1occc1C(=O)N1CCCC(CCC(=O)NCc2ccc(F)c(F)c2)C1 (stereo not drawn) | i | i | i | 9.1 | i | i | / | / | / | /
Cc1[nH]nc(-c2ccc(O)cc2O)c1Oc1ccccc1 | i | i | i | / | 28.2* | i | 179.3%* | i | i | i
Cn1c(-c2ccccc2)c(CCO)c2ccccc21 | i | i | i | 4.3 | 43.2* | i | 183.8%* | i | i | i
CN(C)c1ccc(/C=C/C(=O)c2ccc3c(c2)OCCO3)cc1[N+](=O)[O-] | i | i | i | 2.1 | i | i | / | / | / | /
C/C(Cl)=C/Cn1c(N2CCCC2)nc2c1c(=O)[nH]c(=O)n2C | i | i | i | -5.3 | i | i | / | / | / | /
CCNC(=S)NNC(=O)c1cc(-c2ccc(OCC)cc2)nc2ccccc12 | i | i | i | / | i | i | / | / | / | /
CCN1CCN(c2cc(C)nc(-c3ccccc3O)n2)CC1 | i | i | i | 7.0 | i | i | / | / | / | /
Cc1cc(NS(=O)(=O)c2ccc(Nc3nc(-c4sc(N)nc4C)cs3)cc2)no1 | i | i | i | -8.6 | i | i | / | / | / | /
CN1CCCC(OC(=O)c2cccc(Br)c2)C1 (stereo not drawn) | i | i | i | / | i | i | / | / | / | /
CC(Oc1ccccc1C(N)=O)C(=O)Nc1ccc(S(=O)(=O)N2CCCC2)cc1 (stereo not drawn) | i | i | i | / | i | i | / | / | / | /
N#Cc1ccc(-c2cccnc2)nc1SCC(=O)c1ccccc1 | i | i | i | 2.4 | 30.5* | i | 196.7%* | i | i | i
O=c1c2c(-c3ccccc3)csc2ncn1/N=C/c1cccc([N+](=O)[O-])c1O | i | i | i | -0.1 | 71.4* | i | 315.0%* | i | i | 76*
CC1(c2ccc(OC(F)F)cc2)NC(=O)N(CC(=O)Nc2cccnc2Cl)C1=O (stereo not drawn) | i | i | i | / | 33.4* | i | 136.8%* | i | i | 47*
COc1cc(CNCc2cccs2)ccc1OCc1cccs1 | i | i | i | / | i | i | / | / | / | /
CC1(C)OC2C(O1)[C@@H](CO)O[C@H]2n1cnc2c(N)ncnc21 (stereo partly drawn) | i | i | i | 5.4 | i | i | / | / | / | /
Cc1cc(N2CCCCC2)nc(NCc2ccccc2)n1 | i | i | i | / | 82.8* | i | 339.8%* | i | i | i
CCn1c(=O)c(C(=O)CN2CCN(S(=O)(=O)c3ccc(C)cc3C)CC2)c(N)n(Cc2ccccc2)c1=O | i | i | i | -31.9 | i | i | / | / | / | /
O=S(=O)(Nc1c(O)ccc2ccccc12)c1ccc(F)cc1 | i | i | i | / | 40.2* | i | 81.0%* | i | i | i
CC1CCc2sc(NC(=O)C3CC(Cl)=CCC3C(=O)O)c(C#N)c2C1 (stereo not drawn) | i | i | i | 0.9 | 28.5* | i | i | i | i | i
CN(c1ccccc1)c1nc(N2CCCC2)nc(-n2ccnc2)n1 | i | i | i | / | 47.9* | i | 170.9%* | i | i | 51.2*
Cc1ccc(S(=O)(=O)Nc2nnc(C3CCCCC3)s2)cc1 | i | i | i | -1.2 | i | i | / | / | / | /
O=S(=O)(Nc1c(O)ccc2ccccc12)c1ccccc1 | i | i | i | / | 29* | i | i | i | i | i
O=C(CCl)N(c1ccc(Cl)cc1)c1c[nH]c2ccccc12 | i | i | i | -77.0 | 29.8* | i | 145.7%* | i | i | i
CCS(=O)(=O)c1nnnn1-c1ccccc1S(C)(=O)=O | i | i | i | -4.0 | 27* | i | 104.8%* | i | i | i
c1ccc2c(c1)nc(Nc1ccc3c(c1)OCO3)c1nnnn12 | i | i | i | 6.2 | 29.9* | i | 207.4%* | i | i | i
SMILES | RGS4 block | RGS4 act | MrgX1 allo act | Hep lipid drop | MrgX1 agonist | MrgX1 antagonist | MrgX1 ag reconf | HEK293 Ca flux | HEK293 Ca counter | HEK293 Ca cntr2
O=C(NCCc1ccc(F)cc1)c1ccc2c(=O)n3c(nc2c1)CCC3 | i | i | i | / | 31.5* | i | 217.4%* | i | i | 51.6*
CCC1(C)NC(=O)N(CC(=O)Nc2sc3c(c2C(=O)OC)CCCCC3)C1=O (stereo not drawn) | i | i | i | 3.8 | 27.6* | i | 436.7%* | i | i | 128*
COC(=O)C1=C(C)NC(=O)NC1c1cccc(OC)c1OCc1ccccc1 (stereo not drawn) | i | i | i | -2.6 | i | i | / | / | / | /
CCC(=O)Nc1ccc(S(=O)(=O)Nc2cc(C)on2)cc1 | i | i | i | 11.3 | i | i | / | / | / | /
CN(C)c1ccc(/C=C(/C(=O)c2ccc(Cl)cc2Cl)n2cncn2)cc1 | i | i | i | -1.1 | 76.9* | i | i | 0.328* | i | i
Cc1ccccc1-c1nnc(SCC(=O)N(C)c2c(N)n(Cc3ccccc3)c(=O)[nH]c2=O)n1C | i | i | i | / | i | i | / | / | / | /
CCCCC(=O)NNC(=O)CC(=O)Nc1ccccc1C(=O)O | i | i | i | -7.9 | i | i | / | / | / | /
Nc1c(-c2ccccc2)nc(Cl)nc1-c1ccccc1 | i | i | i | / | i | i | / | / | / | /
COc1ccc(S(=O)(=O)N2CCCC2C(=O)n2nc(C)cc2C)cc1 (stereo not drawn) | i | i | i | -17.9 | i | i | / | / | / | /

High-throughput results as filed in PubChem BioAssay.
